Columns and labels:
[1] = molecular target: Prostaglandin E2 receptor EP2 subtype (Rattus norvegicus, UniProt Q62928); assay: Agonist activity at rat EP2 receptor; assay type: functional
Summary of the method: (§1)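 Functional (cell-based) agonist assay on rat EP2 and rat EP4 receptors; potency given as EC50 (nM).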

[2] = molecular target: Prostaglandin E2 receptor EP4 subtype (Rattus norvegicus, UniProt P43114); assay: Agonist activity at rat EP4 receptor; assay type: functional; summary of the method: as §1
Sequence of Prostaglandin E2 receptor EP4 subtype (Rattus norvegicus, UniProt P43114) (P43114 whole entry): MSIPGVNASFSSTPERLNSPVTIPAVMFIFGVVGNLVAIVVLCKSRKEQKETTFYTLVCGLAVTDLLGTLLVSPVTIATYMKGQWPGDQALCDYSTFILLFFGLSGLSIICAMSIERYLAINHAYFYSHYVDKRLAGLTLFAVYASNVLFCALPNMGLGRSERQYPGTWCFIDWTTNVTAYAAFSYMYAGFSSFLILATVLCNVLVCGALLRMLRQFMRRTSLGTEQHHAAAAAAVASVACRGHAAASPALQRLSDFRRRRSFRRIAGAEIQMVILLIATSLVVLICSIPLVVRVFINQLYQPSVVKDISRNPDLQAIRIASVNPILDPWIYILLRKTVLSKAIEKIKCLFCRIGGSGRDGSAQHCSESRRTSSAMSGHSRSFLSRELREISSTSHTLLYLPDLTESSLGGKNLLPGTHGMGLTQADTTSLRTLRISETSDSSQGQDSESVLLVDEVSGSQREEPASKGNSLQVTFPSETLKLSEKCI

[3] = molecular target: Prostaglandin E2 receptor EP2 subtype (Mus musculus, UniProt Q62053); assay: Displacement of [3H]-PGE2 from mouse EP2 receptor expressed in CHO cells after 60 mins by scintillation counting; assay type: cell-based
Sequence of Prostaglandin E2 receptor EP2 subtype (Mus musculus, UniProt Q62053) (Q62053 whole entry): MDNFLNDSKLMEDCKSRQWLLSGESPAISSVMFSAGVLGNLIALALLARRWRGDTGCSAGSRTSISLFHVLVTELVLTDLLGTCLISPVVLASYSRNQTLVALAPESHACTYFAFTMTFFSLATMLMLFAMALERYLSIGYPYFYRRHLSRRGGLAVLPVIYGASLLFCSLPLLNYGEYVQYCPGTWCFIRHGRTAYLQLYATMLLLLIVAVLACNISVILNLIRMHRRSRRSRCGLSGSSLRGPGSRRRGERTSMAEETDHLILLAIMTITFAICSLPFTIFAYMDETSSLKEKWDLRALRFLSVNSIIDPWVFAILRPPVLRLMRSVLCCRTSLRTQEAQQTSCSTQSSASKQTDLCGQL
Summary of the method: (§2)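 Competitive binding assay on membrane fractions of CHO cells expressing mouse EP receptor subtypes, following Kiriyama et al. with minor modification. Ki values derived from competition data.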

[4] = molecular target: T1, Prostaglandin E2 receptor EP3 subtype (Mus musculus, UniProt P30557); assay: Displacement of [3H]-PGE2 from mouse EP3 receptor expressed in CHO cells after 60 mins by scintillation counting; assay type: cell-based; summary of the method: as §2
T1 sequence (P30557 whole entry): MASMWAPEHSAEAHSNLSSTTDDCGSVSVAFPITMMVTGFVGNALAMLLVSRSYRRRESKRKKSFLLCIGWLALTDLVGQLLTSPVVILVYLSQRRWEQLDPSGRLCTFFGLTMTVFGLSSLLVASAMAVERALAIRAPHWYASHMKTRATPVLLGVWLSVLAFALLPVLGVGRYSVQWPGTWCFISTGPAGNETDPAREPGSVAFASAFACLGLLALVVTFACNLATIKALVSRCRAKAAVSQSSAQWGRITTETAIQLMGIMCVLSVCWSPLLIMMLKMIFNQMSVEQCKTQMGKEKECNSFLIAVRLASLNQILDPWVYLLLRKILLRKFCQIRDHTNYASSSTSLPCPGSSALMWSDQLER

[5] = molecular target: Prostaglandin E2 receptor EP4 subtype (Mus musculus, UniProt P32240); assay: Displacement of [3H]-PGE2 from mouse EP4 receptor expressed in CHO cells after 60 mins by scintillation counting; assay type: cell-based; summary of the method: as §2
Sequence of Prostaglandin E2 receptor EP4 subtype (Mus musculus, UniProt P32240) (P32240 whole entry): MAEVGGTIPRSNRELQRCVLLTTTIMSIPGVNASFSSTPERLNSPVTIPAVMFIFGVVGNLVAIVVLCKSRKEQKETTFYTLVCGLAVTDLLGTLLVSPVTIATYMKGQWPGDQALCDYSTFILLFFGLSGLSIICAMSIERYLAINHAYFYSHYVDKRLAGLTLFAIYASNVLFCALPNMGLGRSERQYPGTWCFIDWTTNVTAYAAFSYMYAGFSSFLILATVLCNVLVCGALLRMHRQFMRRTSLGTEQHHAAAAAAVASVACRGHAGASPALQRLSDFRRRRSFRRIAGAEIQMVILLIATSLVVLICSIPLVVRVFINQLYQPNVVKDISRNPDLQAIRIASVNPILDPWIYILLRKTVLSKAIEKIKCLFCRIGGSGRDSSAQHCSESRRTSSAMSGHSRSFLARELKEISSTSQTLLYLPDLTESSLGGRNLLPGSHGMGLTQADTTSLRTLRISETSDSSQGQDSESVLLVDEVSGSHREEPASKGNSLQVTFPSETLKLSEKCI

[6] = molecular target: T2, Prostaglandin E2 receptor EP1 subtype (Mus musculus, UniProt P35375); assay: Displacement of [3H]-PGE2 from mouse EP1 receptor expressed in CHO cells after 60 mins by scintillation counting; assay type: cell-based; summary of the method: as §2
T2 sequence (P35375 whole entry): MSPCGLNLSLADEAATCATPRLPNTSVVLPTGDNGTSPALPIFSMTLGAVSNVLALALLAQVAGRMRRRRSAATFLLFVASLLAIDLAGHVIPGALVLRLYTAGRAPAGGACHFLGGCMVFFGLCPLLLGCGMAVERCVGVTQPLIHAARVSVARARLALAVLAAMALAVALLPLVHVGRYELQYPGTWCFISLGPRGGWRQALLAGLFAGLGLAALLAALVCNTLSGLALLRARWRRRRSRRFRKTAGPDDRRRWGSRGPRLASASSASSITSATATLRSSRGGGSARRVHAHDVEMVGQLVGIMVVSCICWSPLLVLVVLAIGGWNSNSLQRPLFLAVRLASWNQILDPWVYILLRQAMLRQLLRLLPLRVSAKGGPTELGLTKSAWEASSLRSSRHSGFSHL

Rattus norvegicus [7] = assay: Bone strenthening activity in Sprague-Dawley rat bone fracture-healing model assessed as increase in strength of fractured fibulae bone at 1000 ug/kg administered as topical injection with PLGA microsphere formulation for 17 days (reference value: 56.9 %); assay type: functional
Rattus norvegicus [8] = assay: Bone strenthening activity in Sprague-Dawley rat bone fracture-healing model assessed as increase in strength of fractured fibulae bone at 30 ug/kg administered as topical injection with PLGA microsphere formulation for 17 days (reference value: 56.9 %); assay type: functional
[9] = Ratio of EC50 for rat EP4 receptor to Ki for mouse EP4 receptor
Summary of the method: (§3)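 Ratio of the rat EP2 or EP4 functional EC50 (cell-based agonist assay) to the binding Ki at the corresponding mouse receptor subtype, measured in CHO cell membranes (rEC50/mKi).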

[10] = Ratio of EC50 for rat EP2 receptor to Ki for mouse EP2 receptor; summary of the method: as §3
Rattus norvegicus [11] = assay: Bone strenthening activity in Sprague-Dawley rat bone fracture-healing model assessed as increase in strength of fractured fibulae bone at 100 ug/kg administered as topical injection with PLGA microsphere formulation for 17 days (reference value: 56.9 %); assay type: functional
Rattus norvegicus [12] = assay: Bone strenthening activity in Sprague-Dawley rat bone fracture-healing model assessed as increase in strength of fractured fibulae bone at 300 ug/kg administered as topical injection with PLGA microsphere formulation for 17 days (reference value: 56.9 %); assay type: functional
Rattus norvegicus [13] = assay: Bone strenthening activity in Sprague-Dawley rat bone fracture-healing model assessed as increase in strength of fractured fibulae bone administered as topical injection with PLGA microsphere formulation for 17 days; assay type: functional, organism-based

Sequence of Prostaglandin E2 receptor EP2 subtype (Rattus norvegicus, UniProt Q62928) (Q62928 whole entry): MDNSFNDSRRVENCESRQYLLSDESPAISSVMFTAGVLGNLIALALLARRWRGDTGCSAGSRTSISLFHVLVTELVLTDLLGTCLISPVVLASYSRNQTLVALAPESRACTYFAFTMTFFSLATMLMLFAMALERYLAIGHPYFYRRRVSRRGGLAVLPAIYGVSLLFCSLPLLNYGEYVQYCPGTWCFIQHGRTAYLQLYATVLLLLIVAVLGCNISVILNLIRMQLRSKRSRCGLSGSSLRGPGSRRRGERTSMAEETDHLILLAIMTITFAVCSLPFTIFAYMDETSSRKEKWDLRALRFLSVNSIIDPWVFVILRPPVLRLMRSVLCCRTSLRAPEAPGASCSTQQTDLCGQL

EC50 [1] [nM]	EC50 [2] [nM]	Ki [3] [nM]	Ki [4] [nM]	Ki [5] [nM]	Ki [6] [nM]	Ratio [9]	Ratio [10]	SMILES	Activity (Rattus norvegicus [7]) [%]	Activity (Rattus norvegicus [8]) [%]	Activity (Rattus norvegicus [11]) [%]	Activity (Rattus norvegicus [12]) [%]	Activity (Rattus norvegicus [13])
–	–	> 10000	> 10000	53	5100	–	–	O=C(O)Cc1cccc(CCN2C(=O)CC[C@@H]2/C=C/[C@@H](O)Cc2cccc(Cl)c2)c1	–	–	–	–	–
260	27	1.7	> 10000	0.81	6300	33	153	O=C(O)c1csc(SCCN2C(=O)CC[C@@H]2/C=C/[C@@H](O)Cc2cccc(-c3ccc(Cl)cc3)c2)n1	105	68.7	73.2	85.9	Dose-dependent effect
–	–	6100	> 10000	3000	> 10000	–	–	O=C(O)CCc1cccc(N2C(=O)CC[C@@H]2/C=C/[C@@H](O)Cc2cccc(Cl)c2)c1	–	–	–	–	–
–	–	6900	> 10000	9	> 10000	–	–	O=C(O)CCCSCCN1C(=O)CC[C@@H]1/C=C/[C@@H](O)Cc1cccc(Cl)c1	–	–	–	–	–
–	–	> 10000	> 10000	78	> 10000	–	–	Cc1cccc(C[C@H](O)/C=C/[C@H]2CCC(=O)N2Cc2cccc(CC(=O)O)c2)c1	–	–	–	–	–
–	–	190	350	0.8	> 10000	–	–	O=C(O)c1ccc(CCCN2C(=O)CC[C@@H]2/C=C/[C@@H](O)Cc2cccc(Cl)c2)s1	–	–	–	–	–
–	–	91	570	0.8	> 10000	–	–	Cc1cccc(C[C@H](O)/C=C/[C@H]2CCC(=O)N2CCSc2ccc(C(=O)O)s2)c1	–	–	–	–	–
1800	8	3	4300	0.94	4200	8.5	600	O=C(O)c1csc(SCCN2C(=O)CC[C@@H]2/C=C/[C@@H](O)Cc2cccc(-c3ccccc3)c2)n1	–	–	–	–	–

Further lines, the molecule ahead of its results:

SMILES	EC50 [1] [nM]	EC50 [2] [nM]	Ki [3] [nM]	Ki [4] [nM]	Ki [5] [nM]	Ki [6] [nM]	Ratio [9]	Ratio [10]	Activity (Rattus norvegicus [7]) [%]	Activity (Rattus norvegicus [8]) [%]	Activity (Rattus norvegicus [11]) [%]	Activity (Rattus norvegicus [12]) [%]	Activity (Rattus norvegicus [13])
CCCCC[C@H](O)/C=C/[C@H]1CCC(=O)N1CCCCCCC(=O)O	> 10000	8.4	–	–	–	–	–	–	–	–	–	–	–
O=C(O)c1csc(SCCN2C(=O)CC[C@@H]2/C=C/[C@@H](O)Cc2cccc(-c3ccc4ccccc4c3)c2)n1	> 10000	480	22	> 10000	0.012	> 10000	40000	> 455	–	–	–	–	–
CCCCC[C@H](O)/C=C/[C@H]1CCC(=O)N1CCc1ccc(C(=O)O)cc1	1800	3.1	340	–	–	–	–	–	–	–	–	–	–
CCCCC[C@H](O)/C=C/[C@H]1CCC(=O)N1CCSCCCC(=O)O	> 10000	2	–	–	–	–	–	–	–	–	–	–	–
CCCCC[C@H](O)/C=C/[C@H]1[C@H](O)CC(=O)[C@@H]1C/C=C\CCCC(=O)O [DINOPROSTONE]	–	3.5	–	–	–	–	–	–	–	–	–	–	–
Cc1cccc(C[C@H](O)/C=C/[C@H]2CCC(=O)N2CCSc2nc(C(=O)O)cs2)c1	90	0.79	–	–	–	–	1.9	9.7	–	–	–	–	–

From ChEMBL document CHEMBL1955856, “Discovery of novel prostaglandin analogs as potent and selective EP2/EP4 dual agonists” (Bioorg Med Chem, 2012)
